Measurements: ChEMBL document CHEMBL1151806, “Indolizidine, antiinfective and antiparasitic compounds from Prosopis glandulosa var. glandulosa” (J Nat Prod, 2009)
Converted amounts (≈) assume the structure as drawn. The source made the active and inactive calls. The rule behind the calls is not given here.

Columns and labels:
LLC-PK1 = test: Cytotoxicity against pig LLC-PK1 cells after 48 hrs by neutral red assay; format: cell-based, Sus scrofa; settings: Sus scrofa, LLC-PK1, 48 h; read-out: IC50
Summary of the method: (§1)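 Cells seeded at 25,000/well, incubated 24 h, then exposed to samples for 48 h. Viable cells measured by Neutral Red uptake. IC50 from logarithmic plots of growth inhibition vs concentration. Doxorubicin positive control, DMSO vehicle control.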

Plasmodium falciparum [1] = test: Antimalarial activity after 72 hrs against […] Plasmodium falciparum D6 by pLDH activity; format: functional, organism-based; settings: D6, 72 h
Summary of the method: (§2)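 P. falciparum-infected red cells (2% parasitemia, 2% hematocrit) in RPMI-1640 with 10% human serum and 60 μg/mL amikacin, exposed to serial sample concentrations. Gassed with 90% N2/5% O2/5% CO2, incubated 37 °C for 72 h. Parasite LDH activity read colorimetrically with Malstat reagent.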

Vero [2] = test: Cytotoxicity against african green monkey Vero cells at 4760 ng/mL; format: cell-based, Chlorocebus sabaeus
Vero [3] = test: Cytotoxicity against african green monkey Vero cells after 48 hrs by neutral red assay; format: cell-based, Chlorocebus sabaeus; summary of the method: as §1
Staphylococcus aureus [4] = test: Antimicrobial activity against methicillin-resistant Staphylococcus aureus ATCC 43300 by NCCLS method in presence of 5% human serum; format: functional, organism-based
[5] = Selectivity index, IC50 for african green monkey (Cercopithecus aethiops) Vero cells to IC50 for […]; format: functional
Summary of the method: (§3)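 Selectivity index = IC50 against VERO cells divided by IC50 against P. falciparum (D6 or W2, respectively), each from the corresponding in-house assay.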

Candida albicans [6] = test: Antimicrobial activity against Candida albicans ATCC 90028 by NCCLS method in presence of 5% human serum; format: functional, organism-based
[7] = Selectivity index, IC50 for african green monkey (Cercopithecus aethiops) Vero cells to IC50 for chloroquine-sensitive Plasmodium falciparum D6; format: functional; summary of the method: as §3
Aspergillus fumigatus [8] = test: Antimicrobial activity against Aspergillus fumigatus ATCC 90906 by alamar blue assay; format: functional, organism-based
Summary of the method: (§4)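 Samples serially diluted in 20% DMSO/saline, tested in duplicate. Inocula set by OD630: C. albicans RPMI pH 4.5, 1·10^4 CFU/mL; C. neoformans Sabouraud dextrose, 1·10^5; MRSA cation-adjusted Mueller-Hinton pH 7.3, 5·10^5; M. intracellulare 7H9/OADC + 5% Alamar Blue pH 7.3, 2·10^6; A. fumigatus RPMI pH 7.3 + 5% Alamar Blue, 3·10^4.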

Staphylococcus aureus [9] = test: Antimicrobial activity against methicillin-resistant Staphylococcus aureus ATCC 43300 by NCCLS method; format: functional, organism-based; summary of the method: as §4
[10] = test system: Mycobacterium intracellulare; test: Antimicrobial activity against Mycobacterium intracellular ATCC 23068 by alamar blue assay; format: functional, organism-based
Summary of the method: as §4, with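 “3·10^4. Read at 630 nm or 544ex/590em before and after incubation.” for “3·10^4.”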

Candida albicans [11] = test: Antimicrobial activity against Candida albicans ATCC 90028 by NCCLS method; format: functional, organism-based; summary of the method: as §4
Aspergillus fumigatus [12] = test: Antimicrobial activity against Aspergillus fumigatus ATCC 90906 by alamar blue assay in presence of 5% human serum; format: functional, organism-based
[13] = test system: Mycobacterium intracellulare; test: Antimicrobial activity against Mycobacterium intracellular ATCC 23068 by alamar blue assay in presence of 5% human serum; format: functional, organism-based
Cryptococcus neoformans [14] = test: Antimicrobial activity against Cryptococcus neoformans ATCC 90113 by NCCLS method; format: functional, organism-based; summary of the method: as §4
Cryptococcus neoformans [15] = test: Antimicrobial activity against Cryptococcus neoformans ATCC 90113 by NCCLS method in presence of 5% human serum; format: functional, organism-based
Leishmania donovani = test: Antileishmanial activity against Leishmania donovani promastigotes after 48 hrs by alamar blue assay; format: functional, organism-based
KB = test: Cytotoxicity against human KB cells after 48 hrs by neutral red assay; format: functional, cell-based; summary of the method: as §1
SK-MEL = test: Cytotoxicity against human SK-MEL cells after 48 hrs by neutral red assay; format: functional, cell-based; summary of the method: as §1
SK-OV-3 = test: Cytotoxicity against human SKOV3 cells after 48 hrs by neutral red assay; format: functional, cell-based; settings: SK-OV-3, 48 h; summary of the method: as §1
BT-549 = test: Cytotoxicity against human BT549 cells after 48 hrs by neutral red assay; format: functional, cell-based; settings: BT-549, 48 h; summary of the method: as §1
Plasmodium falciparum [16] = test: Antimalarial activity after 72 hrs against chloroquine-resistant Plasmodium falciparum W2 by pLDH activity; format: functional, organism-based; settings: W2, 72 h; summary of the method: as §2
Vero [17] = test: Cytotoxicity against african green monkey Vero cells; format: cell-based; settings: Chlorocebus sabaeus; summary of the method: as §1
[18] = Chlorocebus sabaeus, Vero, 48 h, read-out: IC50
[19] = Candida albicans, ATCC 90028, read-out: IC50
[20] = Aspergillus fumigatus, ATCC 90906
[21] = Aspergillus fumigatus, ATCC 90906, read-out: IC50

| Compound | IC50 (LLC-PK1) [mg/L] | IC50 (Plasmodium falciparum [1]) [mg/L] | IC50 (Vero [3]; [18]) [mg/L] | Activity (Staphylococcus aureus [4]) | Ratio IC50 [5] | Ratio IC50 [7] | IC50 (Staphylococcus aureus [9]) [mg/L] | IC50 [10] [mg/L] | MBC [10] | MFC (Candida albicans [11]) | IC50 (Cryptococcus neoformans [14]) [mg/L] | MFC (Cryptococcus neoformans [14]) [mg/L] | IC50 (Leishmania donovani) [mg/L] | IC50 (KB) [mg/L] | MFC (Aspergillus fumigatus [8]; [20]) [mg/L] | MIC (Aspergillus fumigatus [8]; [20]) [mg/L] | IC50 (Aspergillus fumigatus [8]; [21]) [mg/L] | IC50 (SK-MEL) [mg/L] | IC50 (Plasmodium falciparum [16]) [mg/L] | IC50 (Vero [17]) [mg/L] | also measured |
| --- | --- | --- | --- | --- | --- | --- | --- | --- | --- | --- | --- | --- | --- | --- | --- | --- | --- | --- | --- | --- | --- |
| C[C@@H]1CC[C@H]2[C@@H](C)C(=O)O[C@@H]3O[C@@]4(C)CC[C@@H]1[C@]32OO4 [ARTEMISININ] | 0.6 (≈ 2.13 µM) | 0.016 (≈ 0.0567 µM) | > 4.76 |  |  |  |  |  |  |  |  |  |  |  |  |  |  |  |  |  | IC50 (Vero [2]): Non-toxic |
| C[C@@H]1N[C@H](CCCCCCCCCCc2cc(CCCCCCCCCC[C@@H]3CC[C@@H](O)[C@H](C)N3)c3[n+](c2)CCC3)CC[C@H]1O.[Cl-] [PROSOPILOSIDINE DIHYDROCHLORIDE] |  | 0.43 |  | Active | >17.6 | >11.1 | 1.5 | 3.5 | inactive | inactive | 1.5 | 2.5 | 2.8 |  |  |  |  |  |  |  | Activity (Candida albicans [6]): Active; IC50 (Aspergillus fumigatus [8]): Not Active; MFC (Aspergillus fumigatus [8]): inactive; MIC (Aspergillus fumigatus [8]): inactive; MIC (Staphylococcus aureus [9]): 2.5 mg/L; MIC [10]: 10 mg/L; MIC (Candida albicans [11]; Candida albicans, ATCC 90028): 20 mg/L; IC50 (Candida albicans [11]; [19]): 15 mg/L; Activity (Aspergillus fumigatus [12]): Active; Activity [13]: Active; MIC (Cryptococcus neoformans [14]): 2.5 mg/L; Activity (Cryptococcus neoformans [15]): Active; IC50 (Vero [2]): Non-toxic; IC90 (Leishmania donovani): 8 mg/L |
| C[C@H]1N[C@@H](CCCCCCCCCCC2=C[C@@H](CCCCCCCCCC[C@@H]3CC[C@H](O)[C@@H](C)N3)[C@@H]3CCCN3C2)CC[C@H]1O [ISOPROSOPILOSINE] |  | 0.083 (≈ 0.132 µM) | 1.8 (≈ 2.86 µM) |  | 12 | 22 | 1 (≈ 1.59 µM) | 1.5 (≈ 2.38 µM) |  |  | 0.4 (≈ 0.635 µM) | 0.63 (≈ 1 µM) | 0.26 (≈ 0.413 µM) | 2.2 (≈ 3.49 µM) | 2.5 (≈ 3.97 µM) | 0.16 (≈ 0.254 µM) | 0.1 (≈ 0.159 µM) | < 1.1 | 0.15 (≈ 0.238 µM) | 1.8 (≈ 2.86 µM) | MIC (Staphylococcus aureus [9]): 2.5 mg/L (≈ 3.97 µM); IC50 (Candida albicans [11]): Not Active; MIC (Cryptococcus neoformans [14]): 0.63 mg/L (≈ 1 µM); IC50 (SK-OV-3): < 1.1 mg/L; IC50 (BT-549): 2.5 mg/L (≈ 3.97 µM) |
| C[C@@H]1N[C@H](CCCCCCCCCCC2=C[C@@H](CCCCCCCCCC[C@@H]3CC[C@@H](O)[C@H](C)N3)[C@@H]3CCCN3C2)CC[C@H]1O |  |  |  | Active |  |  |  |  | inactive | inactive |  |  |  |  |  |  |  |  |  |  | Activity (Candida albicans [6]): Active; MFC (Aspergillus fumigatus [8]): inactive; MIC (Aspergillus fumigatus [8]): inactive; MIC (Candida albicans [11]): inactive; Activity (Aspergillus fumigatus [12]): Active; Activity [13]: Active; Activity (Cryptococcus neoformans [15]): Active |
| C[C@H]1N[C@@H](CCCCCCCCCCC2=C[C@@H](CCCCCCCCCC[C@H]3CC[C@@H](O)[C@@H](C)N3)[C@@H]3CCCN3C2)CC[C@H]1O [JULIPROSOPINE] |  | 0.22 (≈ 0.349 µM) | 5 (≈ 7.94 µM) | Active | 13 | 23 | 3.5 (≈ 5.56 µM) | 6 (≈ 9.52 µM) |  | inactive | 1.5 (≈ 2.38 µM) |  | 0.75 (≈ 1.19 µM) | 6.2 (≈ 9.84 µM) | 1.25 (≈ 1.98 µM) | 1.25 (≈ 1.98 µM) | 0.9 (≈ 1.43 µM) | 2.4 (≈ 3.81 µM) | 0.38 (≈ 0.603 µM) | 5 (≈ 7.94 µM) | Activity (Candida albicans [6]): Active; MBC (Staphylococcus aureus [9]): inactive; IC50 (Candida albicans [11]): Not Active; MIC (Candida albicans [11]): inactive; Activity (Aspergillus fumigatus [12]): Active; Activity [13]: Active; Activity (Cryptococcus neoformans [15]): Active; IC50 (SK-OV-3): 4.7 mg/L (≈ 7.46 µM) |
| C[C@@H]1N[C@H](CCCCCCCCCCc2cc(CCCCCCCCCC[C@H]3CC[C@@H](O)[C@@H](C)N3)c[n+]3c2CCC3)CC[C@H]1O [ISOPROSOPILOSIDINE] | 21.3 |  |  |  | >198 | >567 | 0.6 | 1.5 | inactive | inactive | 0.55 | 1.25 |  | 7 | 10 | 10 | 6.5 | 3.3 | 0.12 | > 23.8 | MBC (Staphylococcus aureus [9]): 20 mg/L; MIC [10]: 2.5 mg/L; IC50 (Candida albicans [11]): Not Active; MIC (Candida albicans [11]): inactive; MIC (Cryptococcus neoformans [14]): 1.25 mg/L; IC50 (SK-OV-3): 4.5 mg/L; IC90 (Leishmania donovani): 2.5 mg/L; IC50 (BT-549): 6.75 mg/L; IC50 (Vero [3]; vero): Not Active |
| C[C@@H]1N[C@H](CCCCCCCCCCC2=C[C@@H](CCCCCCCCCC[C@@H]3CC[C@@H](O)[C@H](C)N3)[C@@H]3CCCN3C2)CC[C@H]1O [PROSOPILOSINE] | 1.9 (≈ 3.02 µM) | 0.12 (≈ 0.19 µM) | 5.7 (≈ 9.05 µM) |  | 24 | 47 | 1.5 (≈ 2.38 µM) | 2 (≈ 3.17 µM) | 20 mg/L (≈ 31.7 µM) |  | 0.8 (≈ 1.27 µM) | 1.25 (≈ 1.98 µM) | 0.65 (≈ 1.03 µM) | 6 (≈ 9.52 µM) | 0.63 (≈ 1 µM) | 0.63 (≈ 1 µM) | 0.45 (≈ 0.714 µM) | < 1.1 | 0.23 (≈ 0.365 µM) | 5.6 (≈ 8.89 µM) | IC50 (Candida albicans [11]; [19]): 15 mg/L (≈ 23.8 µM) |
